Source: ChEMBL document CHEMBL4334446, “Evaluating the effects of fluorine on biological properties and metabolic stability of some antitubulin 3-substituted 7-phenyl-pyrroloquinolinones” (Eur J Med Chem, 2019)
Activity calls are given as the source filed them. The calls are words filed in the database; no cut-off is given here.

Assays:
[1] = Growth inhibition of human DND41 cells incubated for 72 hrs by MTT assay; type: functional; settings: DND41, 72 h
Method in brief: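 Leukemia lines were grown in RPMI-1640; the CEM^Vbl-100 medium also contained 100 ng/mL vinblastine. Cells were seeded at 8 × 10³ per well and left 18 h at 37 °C, 5% CO2. Medium was then replaced with fresh medium holding graded compound concentrations (DMSO stocks), in triplicate, for 72 h. Viability was read by MTT, and GI50 = concentration inhibiting proliferation 50%.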

MDA-MB-231 = assay: Growth inhibition of human MDA-MB-231 cells incubated for 72 hrs by MTT assay; type: functional; settings: MDA-MB-231, 72 h
MDA-MB-468 = assay: Growth inhibition of human MDA-MB-468 cells incubated for 72 hrs by MTT assay; type: functional; settings: MDA-MB-468, 72 h
A2058 [2] = assay: Induction of cell cycle arrest in human A2058 cells assessed as accumulation of cells at G2/M phase at 50 to 100 nM incubated for 24 hrs by PI staining based flow cytometric analysis; type: functional
Method in brief: (§1)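 A375 and A2058 melanoma cells were treated 24 h. Cells were fixed in ice-cold 70% ethanol, then given lysis buffer with RNase A and 0.1% Triton X-100 and stained with PI. Phase distribution came from flow cytometric DNA histograms. Mean ± SEM of two independent experiments.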

A-375 = assay: Induction of cell cycle arrest in human A375 cells assessed as reduction in cell population at G1 phase at 50 to 100 nM incubated for 24 hrs by PI staining based flow cytometric analysis; type: functional; method in brief: as §1
A2058 [3] = assay: Induction of cell cycle arrest in human A2058 cells assessed as reduction in cell population at S phase at 50 to 100 nM incubated for 24 hrs by PI staining based flow cytometric analysis; type: functional; method in brief: as §1
A2058 [4] = assay: Induction of cell cycle arrest in human A2058 cells assessed as reduction in cell population at G1 phase at 50 to 100 nM incubated for 24 hrs by PI staining based flow cytometric analysis; type: functional; method in brief: as §1
HeLa [5] = assay: Cell cycle arrest in human HeLa cells assessed as proportion of mitotic cells at 50 nM incubated for 24 hrs by PI staining based flow cytometric assay (reference value: 1.5%); type: functional
HeLa [6] = assay: Cell cycle arrest in human HeLa cells assessed as disappearance in cdc25c protein expression at 50 to 100 nM incubated for 48 hrs by western blot analysis; type: functional, cell-based
Method in brief: (§2)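 HeLa cells were exposed for set times, including 24 and 48 h, then washed in cold PBS and lysed on ice for 30 min. Lysates were cleared at 15000 × g at 4 °C. 10 µg protein was run by SDS-PAGE and transferred to PVDF. Blots were probed 2 h at room temperature with primary antibodies, then peroxidase secondary antibodies, and detected by ECL. Membranes were reprobed for actin as loading control.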

HeLa [7] = assay: Cell cycle arrest in human HeLa cells assessed as decrease in phosphorylated form of cdc2 kinase at 50 to 100 nM incubated for 48 hrs by western blot analysis; type: functional, cell-based; method in brief: as §2
HeLa [8] = assay: Induction of apoptosis in human HeLa cells at 50 nM incubated for 24 to 48 hrs by annexin-V FITC and PI staining based flow cytometric analysis; type: functional, cell-based
Method in brief: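 HeLa cells were treated 24 or 48 h, then harvested and double-stained with annexin-V-FITC and PI for flow cytometry. Populations were separated as live, early apoptotic, late apoptotic and necrotic. Mean ± SEM of three independent experiments.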

HeLa [9] = assay: Induction of ROS generation in human HeLa cells at 100 nM incubated for 12 to 24 hrs by H2DCFDA staining based flow cytometric analysis; type: functional, cell-based
Method in brief: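 HeLa cells were treated 6, 12, 24 and 48 h, then stained with H2-DCFDA. ROS fluorescence was read by flow cytometry. Mean ± SEM of three independent experiments.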

HeLa [10] = assay: Induction of apoptosis in human HeLa cells assessed as decrease in Mcl1 protein expression at 50 to 100 nM incubated upto 48 hrs by western blot analysis; type: functional, cell-based; settings: 10 to 100 nM, in the assay text read “10 to 100 nM” for “50 to 100 nM”; method in brief: as §2
[11] = Toxicity in C57BL/6 mouse allografted with mouse B16-BL6 cells assessed as change in body weight at 3 to 7.5 mg/kg, ip administrated every other day; type: organism-based; settings: in vivo
Method in brief: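 Male six-week-old C57BL/6 mice were given BL6-B16 murine melanoma cells subcutaneously in the dorsolateral flank in PBS. Once tumours reached about 100 mm³, mice were randomised and dosed intraperitoneally every other day with 3.0 or 7.5 mg/kg in DMSO, or vehicle alone. Body weight change was followed; 5 animals per group, mean ± SEM.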

[12] = Metabolic stability in human liver microsomes assessed as retention time of the parent compound at 10 uM incubated for 60 mins in presence of NADPH by HPLC analysis; type: ADME, Microsome; settings: 1 h
Method in brief: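 Compound (10 µM) was incubated with pooled mixed-gender HLMs (0.5 mg protein/mL), 1 mM NADPH and 0.1 M KH2PO4 pH 7.4 for 60 min at 37 °C, aerobic. The reaction was started with microsomes and stopped with ice-cold acetonitrile; controls lacked NADPH. The supernatant went to C8 HPLC with fluorescence detection (ex 344, em 493 nm). Collected peaks were analyzed by ESI+ mass spectrometry.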

[13] = Metabolic stability in human liver microsomes at 10 uM incubated for 60 mins in presence of NADPH by ESI-MS analysis; type: ADME, Microsome; settings: 1 h

GI50 (MDA-MB-231) [nM] | GI50 (MDA-MB-468) [nM] | Retention_time [12] [min] | Drug metabolism [13] | Compound | GI50 [1] [nM] | Activity (A2058 [2]) | Activity (A-375) | Activity (A2058 [3]) | Activity (A2058 [4]) | Activity (HeLa [5]) [%] | inhibition (HeLa [6]) | inhibition (HeLa [7]) | Activity (HeLa [8]) | Activity (HeLa [9]) | Activity (HeLa [10]) | Activity [11]
164 | 22.3 | – | – | CCn1ccc2c3c(=O)cc(-c4ccccc4F)[nH]c3ccc21 | 0.26 | Active | Active | Active | Active | 10 | Active | Active | Active | Active | Active | Non-Toxic
– | – | 12.9 | Metabolite_Detected | CCn1ccc2c3c(=O)cc(-c4ccccc4)[nH]c3ccc21 | – | – | – | – | – | – | – | – | – | – | – | –
